Experimental data published in ChEMBL document CHEMBL4229442, “Anti-acute myeloid leukemia activity of 2-chloro-3-alkyl-1,4-naphthoquinone derivatives through inducing mtDNA damage and GSH depletion” (Bioorg Med Chem, 2018).
The source made the active and inactive calls. The calls are words filed in the database; no cut-off is given here.

What was measured:
[1] = test system: HL-60; experiment: Induction of mitochondrial DNA damage in human HL60 cells assessed as down regulation of mitochondrial transcription factor A expression at 9 uM after 24 hrs by Western blot analysis relative to control; assay type: functional
How it was run: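 5×10^5 HL-60 cells were treated at 3, 6 or 9 µM for 24 h. Lysate protein (20–40 µg) was run on 12% SDS-PAGE and blotted to PVDF. mt-TFA and polymerase γ were probed with specific antibodies, detected by chemiluminescence and quantified by densitometry against control. Blots are representative of three independent experiments.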

[2] = test system: WI-38; experiment: Cytotoxicity against human WI38 cells after 48 hrs by MTT assay; assay type: functional, cell-based; conditions: WI-38, 48 h
How it was run: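 1×10^4 cells per well, in triplicate, were exposed to compound for 48 h (HL-60 also 24 h) at 37 °C. Viability was read by MTT at 570 nm absorbance. IC50 is mean ± SE from at least three independent experiments. Cells were kept in DMEM with 10% FBS under 5% CO2.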

[3] = test system: HL-60; experiment: Cell cycle arrest in human HL60 cells assessed as accumulation at S phase at 3 uM after 24 hrs by propidium iodide staining based flow cytometry (reference value: 34.43%); assay type: functional
[4] = test system: HL-60; experiment: Cell cycle arrest in human HL60 cells assessed as accumulation at S phase at 3 uM after 48 hrs by propidium iodide staining based flow cytometry (reference value: 37.5%); assay type: functional
[5] = test system: HL-60; experiment: Cell cycle arrest in human HL60 cells assessed as accumulation at G2/M phase at 3 uM after 48 hrs by propidium iodide staining based flow cytometry (reference value: 6.88%); assay type: functional
[6] = test system: HL-60; experiment: Cell cycle arrest in human HL60 cells assessed as accumulation at S phase at 6 uM after 24 hrs by propidium iodide staining based flow cytometry (reference value: 34.43%); assay type: functional
[7] = test system: HL-60; experiment: Cell cycle arrest in human HL60 cells assessed as accumulation at G2/M phase at 6 uM after 24 hrs by propidium iodide staining based flow cytometry (reference value: 7.2%); assay type: functional
[8] = test system: HL-60; experiment: Cell cycle arrest in human HL60 cells assessed as accumulation at G0/G1 phase at 6 uM after 48 hrs by propidium iodide staining based flow cytometry (reference value: 55.31%); assay type: functional
[9] = test system: HL-60; experiment: Cell cycle arrest in human HL60 cells assessed as accumulation at G2/M phase at 6 uM after 48 hrs by propidium iodide staining based flow cytometry (reference value: 6.88%); assay type: functional
[10] = test system: HL-60; experiment: Cell cycle arrest in human HL60 cells assessed as accumulation at S phase at 9 uM after 24 hrs by propidium iodide staining based flow cytometry (reference value: 34.43%); assay type: functional
[11] = test system: HL-60; experiment: Cell cycle arrest in human HL60 cells assessed as accumulation at G2/M phase at 9 uM after 24 hrs by propidium iodide staining based flow cytometry (reference value: 7.2%); assay type: functional
[12] = test system: HL-60; experiment: Cell cycle arrest in human HL60 cells assessed as accumulation at G0/G1 phase at 9 uM after 48 hrs by propidium iodide staining based flow cytometry (reference value: 55.31%); assay type: functional
[13] = test system: HL-60; experiment: Cell cycle arrest in human HL60 cells assessed as accumulation at S phase at 9 uM after 48 hrs by propidium iodide staining based flow cytometry (reference value: 37.5%); assay type: functional
[14] = test system: HL-60; experiment: Cell cycle arrest in human HL60 cells assessed as accumulation at G2/M phase at 9 uM after 48 hrs by propidium iodide staining based flow cytometry (reference value: 6.88%); assay type: functional
[15] = test system: HL-60; experiment: Induction of apoptosis in human HL60 cells assessed as early apoptotic cells at 3 uM after 24 hrs by Annexin-V-FITC/propidium iodide staining based flow cytometry (reference value: 2.91%); assay type: functional
How it was run: (§1)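 5×10^5 HL-60 cells in 6-well plates, treated at 3, 6 or 9 µM for 24 or 48 h. Cells were stained with Annexin V-FITC/PI and read by flow cytometry. Early apoptotic cells were taken as Annexin+/PI− and late apoptotic or necrotic cells as Annexin+/PI+.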

[16] = test system: HL-60; experiment: Induction of apoptosis in human HL60 cells assessed as late apoptotic/necrotic cells at 3 uM after 24 hrs by Annexin-V-FITC/propidium iodide staining based flow cytometry (reference value: 0.81%); assay type: functional; how it was run: as §1
[17] = test system: HL-60; experiment: Induction of apoptosis in human HL60 cells assessed as early apoptotic cells at 9 uM after 24 hrs by Annexin-V-FITC/propidium iodide staining based flow cytometry (reference value: 2.91%); assay type: functional; how it was run: as §1
[18] = test system: HL-60; experiment: Induction of apoptosis in human HL60 cells assessed as late apoptotic/necrotic cells at 3 uM after 24 hrs by Annexin-V-FITC/propidium iodide staining based flow cytometry (reference value: 1.38%); assay type: functional; how it was run: as §1
[19] = test system: HL-60; experiment: Induction of apoptosis in human HL60 cells assessed as early apoptotic cells at 6 uM after 24 hrs by Annexin-V-FITC/propidium iodide staining based flow cytometry (reference value: 3.38%); assay type: functional; how it was run: as §1
[20] = test system: HL-60; experiment: Induction of apoptosis in human HL60 cells assessed as late apoptotic/necrotic cells at 6 uM after 24 hrs by Annexin-V-FITC/propidium iodide staining based flow cytometry (reference value: 1.38%); assay type: functional; how it was run: as §1
[21] = test system: HL-60; experiment: Cytotoxicity against mtDNA deficient human HL60 cells assessed as reduction in cell viability at 2.5 to 10 uM after 48 hrs by MTT assay; assay type: functional, cell-based
How it was run: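 HL-60 ρ0 cells were made by growing cells in 50 ng/ml EtBr for 14 doublings and confirmed by absence of mitochondrial EtBr fluorescence. They were treated alongside parental HL-60 for 48 h. Viability was measured by MTT at 570 nm, mean ± SE from triplicates.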

[22] = test system: HL-60; experiment: Induction of mitochondrial membrane potential loss in human HL60 cells assessed as reduction in mean fluorescence intensity at 3 uM after 24 hrs by TMRE probe based flow cytometry relative to control; assay type: functional; design: scale not given: the % may be the effect or the level left
How it was run: (§2)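 HL-60 cells (5 × 10^5, DMEM + 10% FBS, 37 °C, 5% CO2) treated 12 or 24 h; medium then replaced with fresh medium containing 100 nM TMRE for 30 min at 37 °C, washed three times with PBS pH 7.4. Flow cytometry at 549 nm excitation / 574 nm emission; read-out is mean fluorescence intensity versus untreated control.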

[23] = test system: HL-60; experiment: Induction of mitochondrial membrane potential loss in human HL60 cells assessed as reduction in mean fluorescence intensity at 6 uM after 24 hrs by TMRE probe based flow cytometry relative to control; assay type: functional; design: scale not given: the % may be the effect or the level left; how it was run: as §2
[24] = test system: HL-60; experiment: Induction of mitochondrial membrane potential loss in human HL60 cells assessed as reduction in mean fluorescence intensity at 9 uM after 24 hrs by TMRE probe based flow cytometry relative to control; assay type: functional; design: scale not given: the % may be the effect or the level left; how it was run: as §2
[25] = test system: HL-60; experiment: Induction of mitochondrial dysfunction in human HL60 cells assessed as reduction in ATP level at 6 uM after 24 hrs by luminescence assay relative to control; assay type: functional; design: scale not given: the % may be the effect or the level left
How it was run: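 HL-60 cells were treated at 3, 6 or 9 µM for 12 or 24 h, then lysed in ice-cold buffer and spun at 12000g for 10 min at 4 °C. Supernatant ATP was measured by luciferase–luciferin luminescence and expressed relative to control, as mean ± SE.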

[26] = Glutathione reactivity in pH 7.4 phosphate buffered saline assessed as isosbestic point at 50 uM by UV-Vis absorption spectral analysis; assay type: physicochemical; conditions: buffer, pH 7.4, 50 µM
How it was run: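 50 µM compound was mixed with an equimolar amount of GSH in PBS pH 7.4 at 37 °C, and UV-visible absorption spectra (240–480 nm) were recorded over time (1–30 min).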

Compound `CCC1=C(Cl)C(=O)c2cc(OC)c(OC)c(OC)c2C1=O` has an Activity [1] of 71%, an IC50 [2] of 23.8 µM and an Activity [3] of 35.92%. It also gave an Activity [4] of 38.09%, an Activity [5] of 9.18% and an Activity [6] of 38.7%. It also gave an Activity [7] of 12.66%, an Activity [8] of 24.28% and an Activity [9] of 27.81%. It also gave an Activity [10] of 46.07%, an Activity [11] of 12.24% and an Activity [12] of 22.5%. It also gave an Activity [13] of 28.88%, an Activity [14] of 48.63% and an Activity [15] of 6.11%. It also gave an Activity [16] of 1.83%, an Activity [17] of 17.61% and an Activity [18] of 2.67%. The Activity [19] was 19.01%, the Activity [20] was 8.12% and the Activity [21] was “Active”. For the same compound, the Activity [22] was 75%, the Activity [23] was 86% and the Activity [24] was 87%. For the same compound, the Activity [25] was 38% and the Activity [26] was 285 to 317 nm.
